KCNQ1 block – blocks the human KCNQ1 potassium channel | P51787 | CHO-K1 KCNQ1, FluxOR thallium flux fluorescence; active compounds read high | B-score at 10 µM | 1.3% of 310,000 active | AID 2642;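 active means compounds whose thallium flux B-score, printed positive for inhibition, exceeds three library SD while starting fluorescence stays within three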;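 further: channel opened by potassium depolarization with thallium stimulus after 20 min compound exposure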
hERG rescue – hERG (human) protection from proarrhythmic block; Q12809; 0.51% of 310,000 active; activation (rescue from dofetilide block), less the hit threshold, % at 10 µM; CHO-hERG, FluxOR thallium flux, dofetilide IC70 present;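 active means activation above the mean of controls blocked by dofetilide plus 5 SD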;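 further: thallium influx through hERG after potassium depolarization seen as dye fluorescence rise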
Target sequence (Q12809 whole entry, looked up): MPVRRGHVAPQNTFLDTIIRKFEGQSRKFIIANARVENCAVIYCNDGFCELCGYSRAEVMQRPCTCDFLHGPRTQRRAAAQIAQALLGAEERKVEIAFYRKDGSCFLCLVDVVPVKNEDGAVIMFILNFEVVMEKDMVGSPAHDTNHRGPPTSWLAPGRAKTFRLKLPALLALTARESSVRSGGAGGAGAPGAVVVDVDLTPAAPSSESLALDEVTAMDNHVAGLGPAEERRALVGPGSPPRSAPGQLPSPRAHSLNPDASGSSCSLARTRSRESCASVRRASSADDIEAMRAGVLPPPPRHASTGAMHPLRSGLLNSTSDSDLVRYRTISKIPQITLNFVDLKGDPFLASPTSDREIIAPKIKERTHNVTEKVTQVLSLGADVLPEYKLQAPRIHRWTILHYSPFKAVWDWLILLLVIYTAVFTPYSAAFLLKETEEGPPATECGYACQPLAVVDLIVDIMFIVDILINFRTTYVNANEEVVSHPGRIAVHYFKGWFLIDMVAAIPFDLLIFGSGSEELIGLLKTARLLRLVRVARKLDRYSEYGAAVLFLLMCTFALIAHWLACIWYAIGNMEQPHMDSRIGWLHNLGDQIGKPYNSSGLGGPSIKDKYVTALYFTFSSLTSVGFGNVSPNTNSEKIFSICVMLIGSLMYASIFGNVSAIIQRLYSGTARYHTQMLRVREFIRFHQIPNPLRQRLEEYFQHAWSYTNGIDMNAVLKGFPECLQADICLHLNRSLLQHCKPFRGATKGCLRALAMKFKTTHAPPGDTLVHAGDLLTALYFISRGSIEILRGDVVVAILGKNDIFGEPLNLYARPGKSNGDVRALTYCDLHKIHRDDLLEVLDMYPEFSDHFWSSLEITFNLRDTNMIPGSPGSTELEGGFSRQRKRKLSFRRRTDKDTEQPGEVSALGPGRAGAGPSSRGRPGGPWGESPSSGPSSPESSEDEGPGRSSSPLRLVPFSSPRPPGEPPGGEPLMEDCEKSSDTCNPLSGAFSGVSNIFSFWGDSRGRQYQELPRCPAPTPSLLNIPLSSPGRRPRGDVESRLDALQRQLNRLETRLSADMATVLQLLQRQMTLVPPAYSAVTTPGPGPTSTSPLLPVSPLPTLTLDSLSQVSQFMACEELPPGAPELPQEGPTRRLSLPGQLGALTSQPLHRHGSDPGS
KCNK9 block – blocks the human KCNK9 two-pore domain potassium channel; B-score at 10 µM; Q9NPC2; AID 488922; 1.2% of 310,000 active; HEK293 KCNK9, FluxOR thallium flux fluorescence; active compounds read low;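 active means ratio B-score over 3 SD below the library mean, with starting fluorescence within 5 SD of its mean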;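 further: negative B-score means less thallium flux so channel inhibition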
KCNQ1 act – human KCNQ1 channel potentiation or activation. CHO-K1 KCNQ1, thallium flux FluxOR fluorescence; active compounds read high. B-score at 10 µM. 0.35% of 310,000 active;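 active means fluorescence ratio B-score, a plate-corrected score, at least three library SD, with initial intensity B-score within 5 SD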
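System: CHO-K1 cells stably expressing KCNQ1 / Medium: assay buffer for compound exposure, DMSO matched across wells / Reagent: thallium- and potassium-containing depolarizing buffer / Compound: one concentration, matched DMSO / Incubation: 20 min compound pretreatment at room temperature / Measured by: kinetic FluxOR fluorescence, 10 s baseline plus 110 s post-stimulus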
KCNK3 inh – human KCNK3 channel inhibition, primary screen; O14649; CHO-KCNK3 thallium flux, FluxOR fluorescence; active compounds read low; B-score at 10 µM; 0.84% of 340,000 active; AID 602410;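 active means B-score under library mean minus 4 SD, starting fluorescence ratio at most library mean plus 5 SD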;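 further: more negative B-score means stronger inhibition of thallium flux through KCNK3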
PHOSPHO1 inh – inhibitors of human PHOSPHO1 phosphatase. Q8TCT1. recombinant PHOSPHO1, absorbance phosphatase assay. inhibition, % at 13.3 µM. 1.1% of 290,000 active. AID 1565; in the data active means inhibition above about 60%
KCNK9 inh conf – human KCNK9 inhibitor confirmation | shares compounds with KCNK9 block | HEK293 KCNK9 cells, FluxOR thallium flux fluorescence | inhibition, % at 10 µM | 43% of 4,900 active;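 active means thallium signal inhibited by more than 5 SD of the compound-free buffer control wells, on both duplicate plates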;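 further: 0% = assay buffer control wells without compound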
Kir2-1 spec – tests whether KCNK9 modulators also affect mouse Kir2.1. inhibition, % at 10 µM. 4% of 4,900 active. shares compounds with KCNK9 block. AID 492993. Kir2.1 cells, FluxOR thallium flux fluorescence;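 active means thallium signal drop more than 5 SD beyond the mean of the no-compound control wells, seen in both duplicate plates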;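 further: signal is fluorescence rise after thallium addition divided by baseline fluorescence; plate controls were assay buffer only for no effect and full block by chlorpromazine control for full effect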
HEK293 Tl ctr – second counter-screen for KCNK9 modulators: effect in non-induced cells | shares compounds with KCNK9 block | non-induced KCNK9-HEK293, FluxOR thallium flux | inhibition, % at 10 µM | 40% of 4,900 active | AID 492997;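 active means thallium signal drop beyond 5 SD of the untreated control mean, on both duplicate plates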;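 further: plate controls were buffer only IC0 wells for no effect and SID17386958 at its maximal inhibitory level for full effect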
An asterisk follows results filed as active; i = inactive; / = not tested or not shown. Most compounds without a hit are left out; they make up all but 4% or so of the library.

SMILES | KCNQ1 block | hERG rescue | KCNK9 block | KCNQ1 act | KCNK3 inh | PHOSPHO1 inh | KCNK9 inh conf | Kir2-1 spec | HEK293 Tl ctr
O=C(O)C1C=Cc2ccccc2N1C(=O)c1ccccc1 (configuration not stated) (tested in a mixture with another compound) | / | / | / | / | i | / | / | / | /
O=C(NCc1cccc(C(F)(F)F)c1)c1cccc2c1C(=O)c1ccc(N3CCC(Cc4ccccc4)CC3)cc1S2(=O)=O | / | / | / | / | i | / | / | / | /
CC1(OCON)CCCc2ccccc21 (configuration not stated) | i | -5 | i | i | i | 10 | / | / | /
CC12CC3(C)CC(C)(C1)CC(C(=O)NC(=S)NC(C)(C)C)(C2)C3 | i | -8 | i | i | i | -15 | i | i | i
COc1ccccc1N1CCN(C2CCCN(C(=O)c3csc(C)n3)C2)CC1 (configuration not stated) | i | -9 | i | i | i | 31 | / | / | /
CC(C)(C)OC(=O)N1CCC2(CC1)Oc1ccc(F)cc1C(=O)C21CC(c2ccc(Cl)cc2)=NO1 (configuration not stated) | i | -4 | i | i | / | / | / | / | /
O=C(CNC(=O)c1cccs1)OCC(=O)c1ccc([N+](=O)[O-])cc1 | i | -1 | i | i | i | 16 | / | / | /
COc1cccc(N2CCN(C(=O)CNC(=O)c3sc4ccccc4c3Cl)CC2)c1 | i | -10 | i | i | i | 31 | / | / | /
CCc1ccc(S(=O)(=O)NCCc2csc(-c3ccccc3)n2)s1 | i | -10 | -10* | i | i | -17 | 50%* | 38%* | 39%*
Cc1ccc(C(=O)N2CCCC(C(F)(F)F)C2)cc1S(=O)(=O)N1CCCCC1 (configuration not stated) | i | -8 | i | i | i | / | / | / | /
CC12CCC(C(=O)NCCc3ccccc3)(OC1=O)C2(C)C (configuration not stated) | i | -2 | i | i | i | 29 | i | i | i
CCOc1ccc(-c2n[nH]c(=S)o2)cc1 | i | -7 | i | i | i | 52 | / | / | /
COc1cccc(C(=O)NCC(c2ccco2)N2CCc3ccccc3C2)c1 (configuration not stated) | i | -6 | -10* | i | i | / | 38%* | i | i
CCc1ccccc1NC(=O)CNC(=O)CCNC(=O)Nc1ccccc1 | / | / | / | / | i | / | / | / | /
COc1ccc2nc(NCCNC(=S)NCCCN3CCOCC3)c(C#N)cc2c1 | i | -9 | i | i | i | -5 | / | / | /
CCCCn1c(N)c(-c2nc3ccccc3s2)c2c([N+](=O)[O-])nn(C)c(=O)c21 | i | -11 | i | i | i | 0 | / | / | /
CC(C)(C)C(=O)[C@H]1[C@H](c2ccccc2)[C@@]2(N=C(c3ccccc3)OC2=O)C2c3ccccc3C=NN21 (some centres not stated) | i | -18 | -9.7* | i | i | 34 | 29%* | i | i
Cc1ccc2c(c1)N(C(=O)CCC(=O)NCc1cccc(Br)c1)CC(C)O2 (configuration not stated) | i | -15 | i | i | i | -4 | i | i | i
Cc1cc(C)nc(SCCN(C)C)n1 | i | -4 | i | i | i | 29 | / | / | /
Nc1nc(=S)[nH]c2c1C1(CCCCC1)Cc1ccccc1-2 | i | -3 | i | i | i | -32 | / | / | /
Cc1cc(OCc2cccc(Cl)c2)c(C)cc1CN1CCOCC1 | i | -18 | -14* | i | i | 18 | 52%* | i | 32%*
Cc1ccc(C2=Nc3ccccc3SC(c3cccc([N+](=O)[O-])c3)C2)cc1 (configuration not stated) | i | -5 | -13* | i | -13* | 26 | 71%* | i | 40%*
CN1CCN(C(=O)c2ccc(-c3cccs3)s2)CC1 | i | -8 | i | i | i | -8 | / | / | /
O=S1(=O)CCO[C@H]2Cc3ccccc3[C@H]2N1Cc1cccc(C(F)(F)F)c1 | i | -3 | i | i | i | 4 | / | / | /
COc1ccc(N2CCN(c3oc(COc4ccc(Cl)cc4Cl)nc3C#N)CC2)cc1 | i | -14 | i | i | i | 5 | / | / | /
SMILES | KCNQ1 block | hERG rescue | KCNK9 block | KCNQ1 act | KCNK3 inh | PHOSPHO1 inh | KCNK9 inh conf | Kir2-1 spec | HEK293 Tl ctr
C=CCN1c2ccccc2[C@]23C[C@@H](C(=O)OC)N(C(=O)NCCC)C2=NC(C(=O)OC)=C(C(=O)OC)[C@H]13 | i | -3 | -9.3* | i | i | 26 | 32%* | i | 30%*
C/C(=C\c1ccccc1)CN1CCN(c2ccccc2)CC1 | i | -13 | i | i | i | -8 | i | i | i
COc1ccc(NC(=O)Nc2cccc([N+](=O)[O-])c2)cc1Cl | i | -10 | i | i | i | -6 | / | / | /
CCCC(=O)N1c2ccccc2C(=C2SC(C(=O)OC)=C(C(=O)OC)S2)C(=S)C1(C)C | i | -5 | i | i | i | -21 | / | / | /
CCCC(=NCCc1c(C)[nH]c2ccccc12)C1=C(O)CC(c2ccccc2)CC1=O (configuration not stated) | i | -8 | i | i | i | -15 | i | i | i
O=C(c1ccco1)N1CCN(C(=O)c2ccccc2OCc2ccc(Cl)cc2)CC1 | i | -15 | i | i | i | / | / | / | /
COc1ccccc1Nc1nc(-c2sc(N)nc2C)cs1 | i | -6 | i | i | i | -28 | / | / | /
Cc1ccc(CN2CCN(/N=C\C=C\c3ccccc3)CC2)cc1 | i | -12 | i | i | i | 32 | i | i | i
CCOC(=O)N1CCN(C(=O)c2ccc3c(=O)n(Cc4ccc(Cl)cc4)c(=S)[nH]c3c2)CC1 | i | -13 | i | i | i | 35 | / | / | /
Cc1cccc(C(=O)NC(=S)Nc2cccc3nc(C)ccc23)c1 | i | -7 | i | i | i | 38 | i | i | i
CC1=C(C(=O)OC(C)C)C(c2cccc(F)c2)N2C(=O)C(C)SC2=N1 (configuration not stated) | i | -14 | -13* | i | i | 15 | 56%* | i | 54%*
O=C1CCCN2N=C(SCC(=O)Nc3cccc(C(F)(F)F)c3)SC2=N1 | i | -9 | i | i | i | 2 | / | / | /
CN(C)CCCN(C(=O)CCc1ccccc1)c1nc2c(F)cccc2s1 | i | -13 | i | i | i | -18 | / | / | /
